{"source": "ChEMBL document CHEMBL1909636", "about": "“Evaluation of the antiproliferative activity of diterpene isonitriles from the sponge Pseudoaxinella flava in apoptosis-sensitive and apoptosis-resistant cancer cell lines” (2011)", "key": {"[1]": {"test_system": "PC-3", "assay": "Growth inhibition of human PC3 cells after 72 hrs by MTT colorimetric assay", "type": "functional", "details": "PC-3, 72 h", "outline": "(§1)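 Cells were exposed to the compound over a range of concentrations for three days (72 h) and growth was read by MTT colorimetric assay. IC50 is the concentration that reduces global growth of the cell population by 50%.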"}, "[2]": {"test_system": "A549", "assay": "Growth inhibition of human A549 cells after 72 hrs by MTT colorimetric assay", "type": "functional", "details": "A549, 72 h", "outline": "as §1"}, "[3]": {"test_system": "PC-3", "assay": "Cytostatic activity in human PC3 cells at IC50 by quantitative video microscopy analysis", "type": "functional, cell-based", "outline": "(§2)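 PC3 cells were treated for 72 h at a single concentration taken from the 72 h MTT growth assay and followed by computer-assisted phase-contrast videomicroscopy. Dead cells were scored as rounded and refringent, and cytostatic action was distinguished as inhibited proliferation without cell death. Morphology was examined at ×100 and, for high-magnification views, ×500.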"}, "[4]": {"assay": "Growth inhibition of human U373 cells after 72 hrs by MTT colorimetric assay", "type": "functional, U-373MG ATCC", "details": "U373 MG", "outline": "as §1"}, "[5]": {"test_system": "LoVo", "assay": "Growth inhibition of human LoVo cells after 72 hrs by MTT colorimetric assay", "type": "functional", "outline": "as §1"}, "[6]": {"assay": "Growth inhibition of human Hs683 cells after 72 hrs by MTT colorimetric assay", "type": "functional", "details": "Hs 683, 72 h", "outline": "as §1"}, "[7]": {"test_system": "SK-MEL-28", "assay": "Growth inhibition of human SK-MEL-28 cells after 72 hrs by MTT colorimetric assay", "type": "functional", "details": "SK-MEL-28, 72 h", "outline": "as §1"}, "[8]": {"test_system": "PC-3", "assay": "Cytotoxicity against human PC3 cells assessed as cell death at IC50 by quantitative video microscopy analysis", "type": "functional, cell-based", "outline": "as §2"}, "[9]": {"test_system": "PC-3", "assay": "Induction of apoptosis in human PC3 cells assessed as vacuolization after 72 hrs at IC50 by quantitative video microscopy analysis", "type": "functional, cell-based"}}, "note": "Active and inactive are the calls of the source. The rule behind the calls is not given here."}
{"smiles": "[C-]#[N+]C(C)(C)C[C@@H]1C[C@H](C)[C@H]2CC[C@H](C)[C@@]3([N+]#[C-])CCC(=C)[C@@H]1[C@H]23", "note": "[DIISOCYANOAMPHILECTENE]", "values": [{"measurement": "GI50", "setting": "[1]", "value": 1, "unit": "µM"}, {"measurement": "GI50", "setting": "[2]", "value": 42, "unit": "µM"}, {"measurement": "Activity", "setting": "[3]", "value": "Active"}, {"measurement": "GI50", "setting": "[4]", "value": 25, "unit": "µM"}, {"measurement": "GI50", "setting": "[5]", "value": 3, "unit": "µM"}, {"measurement": "GI50", "setting": "[6]", "value": 50, "unit": "µM"}, {"measurement": "GI50", "setting": "[7]", "value": 6, "unit": "µM"}]}
{"smiles": "[C-]#[N+][C@@]1(C)CC[C@H]2[C@H]3[C@@H](C(=C)CC[C@H]31)[C@H](C=C(C)C)C[C@@H]2C", "values": [{"measurement": "GI50", "setting": "[1]", "value": 7, "unit": "µM"}, {"measurement": "Activity", "setting": "[8]", "value": "Active"}, {"measurement": "Activity", "setting": "[9]", "value": "Active"}]}
{"smiles": "[C-]#[N+][C@@]1(C)CC[C@H]2[C@H]3[C@@H](C(=C)CC[C@H]31)[C@H](CC(=C)C)C[C@@H]2C", "values": [{"measurement": "GI50", "setting": "[1]", "value": 7, "unit": "µM"}, {"measurement": "Activity", "setting": "[8]", "value": "Active"}]}
{"smiles": "[C-]#[N+]C(C)(C)C[C@@H]1C[C@H](C)[C@H]2CC[C@](C)([N+]#[C-])[C@@H]3CCC(=C)[C@@H]1[C@H]23", "values": [{"measurement": "GI50", "setting": "[1]", "value": 3, "unit": "µM"}, {"measurement": "GI50", "setting": "[2]", "value": 16, "unit": "µM"}, {"measurement": "Activity", "setting": "[3]", "value": "Active"}, {"measurement": "GI50", "setting": "[4]", "value": 10, "unit": "µM"}, {"measurement": "GI50", "setting": "[5]", "value": 3, "unit": "µM"}, {"measurement": "GI50", "setting": "[6]", "value": 4, "unit": "µM"}, {"measurement": "GI50", "setting": "[7]", "value": 32, "unit": "µM"}]}
